Measured values published in paper PMC6366850 (Chembiochem : a European journal of chemical biology, 2018).
Read-outs that look alike come from different tables or passages of the source.

Key:
[1] = biological target: T1, Human Neutrophil Elastase (Homo sapiens, UniProt P08246); experiment: Human neutrophil elastase inhibition assay; type: biochemical; conditions: for fold less potent than 1, HNE: ratio of IC50 values
T1 sequence (P08246 30-267): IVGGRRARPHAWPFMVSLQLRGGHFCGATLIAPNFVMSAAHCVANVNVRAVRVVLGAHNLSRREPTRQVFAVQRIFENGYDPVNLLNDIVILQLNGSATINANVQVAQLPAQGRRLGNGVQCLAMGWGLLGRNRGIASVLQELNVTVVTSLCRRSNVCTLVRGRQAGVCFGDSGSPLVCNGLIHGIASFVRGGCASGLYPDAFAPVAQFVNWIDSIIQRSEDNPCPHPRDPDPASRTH

[2] = tested on: CD40 cleavage by HNE in MDA-MB-231 cells; experiment: Cleavage of CD40 by HNE in MDA-MB-231 cells, Western blot; type: cell-based, human; conditions: 100 nM HNE, 24 h
In short: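 MDA-MB-231 cells seeded at 150,000/well; after 24 h, medium was replaced with medium containing 100 nM recombinant human neutrophil elastase plus test compound in DMSO or solvent. Lysates were taken after 24 h incubation and protein measured by BCA. 17 μg protein was run on SDS-PAGE, blotted to PVDF and probed with anti-CD40 antibody detecting the N-terminal fragment, with chemiluminescent detection.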

[3] = biological target: Porcine Pancreatic Elastase (Sus scrofa, UniProt P00772); experiment: Porcine pancreatic elastase inhibition assay; type: biochemical
Sequence of Porcine Pancreatic Elastase (P00772 27-266): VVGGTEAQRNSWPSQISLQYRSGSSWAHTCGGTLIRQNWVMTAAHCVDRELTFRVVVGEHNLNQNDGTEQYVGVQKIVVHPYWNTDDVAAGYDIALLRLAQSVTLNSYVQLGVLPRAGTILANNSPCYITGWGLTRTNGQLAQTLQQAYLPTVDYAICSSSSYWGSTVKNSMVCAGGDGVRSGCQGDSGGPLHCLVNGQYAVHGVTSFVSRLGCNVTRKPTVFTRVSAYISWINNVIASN

[4] = biological target: T2, Human neutrophil elastase (HNE) (Homo sapiens, UniProt P08246); experiment: In vitro cleavage of CD40-IgG chimera; type: biochemical; conditions: qualitative gel assessment; for complete inhibition of CD40ch cleavage up to (concentration): tested 0.001–100 μM, 2 h pre-incubation with HNE
T2 sequence (P08246 30-267): T1 sequence (P08246 30-267)
In short: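 Human neutrophil elastase (100 μg/mL stock in 0.1 M Tris-NaCl, pH 7.5) was pre-incubated 2 h at 4 °C with test compound (0.001–100 μM) or DMSO. CD40-IgG chimera (human CD40 residues 21–193 fused to human IgG1 fragment) was then added at an elastase:CD40 molar ratio of 1:10 and incubated 1.5 h at 37 °C. Reactions were stopped by freezing and fragments run on reducing SDS-PAGE (2% mercaptoethanol). Gels were silver-stained and bands judged qualitatively; controls were elastase only and CD40 only.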

MDA-MB-231 cells [5] = experiment: Transwell migration assay; type: cell-based, human; conditions: 48 h; for effect on migration of MDA-MB-231 cells: 100 nM HNE
In short: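 Transwell inserts with 8 μm pore PET membranes. 5000 MDA-MB-231 cells in DMEM/10% FBS were seeded in the insert with test compound in DMSO or solvent, with or without 100 nM recombinant HNE; the lower chamber held complete medium with the same additions. Plates were incubated 48 h at 37 °C, 5% CO₂, and non-migrated cells were swabbed off. Migrated cells were crystal violet-stained and counted microscopically, in triplicate. Comparisons to solvent control used a two-tailed unpaired t test.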

[6] = biological target: T3, Bovine Pancreatic Chymotrypsin (Bos taurus, UniProt P00766); experiment: Chymotrypsin inhibition assay; type: biochemical
In short: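 Bovine pancreatic α-chymotrypsin in 50 mM Tris-HCl, 100 mM NaCl, 1 mM CaCl₂, pH 7.8. Test compound in DMSO (top 100 μM final, half-log dilutions) was pre-incubated with enzyme for 30 min at room temperature. Substrate was N-succinyl-Gly-Gly-Phe-p-nitroanilide (1.5 mM solution). A405 was read every 30 s for 30 min, with a PMSF positive control. Percent activity came from initial slopes relative to solvent control.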

MDA-MB-231 cells [7] = experiment: Cell viability assay; type: cell-based, human; conditions: 48 h, MTT
In short: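 MDA-MB-231 cells seeded at 12,000 cells/well and grown 24 h, then exposed to test compound, HNE or DMSO solvent control. After 48 h, viability was read by MTT per the kit instructions.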

MDA-MB-231 cells [8] = experiment: HNE-induced morphological changes; type: cell-based, human
[9] = biological target: purified 20S human proteasome (Homo sapiens, UniProt P28074); experiment: Proteasome activity assay; type: biochemical; conditions: 50 μM, compared to positive control epoxomicin
In short: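 Purified human 20S proteasome (0.1 μg/well final) was pre-incubated 10 min at room temperature with test compound (50 μM final). Suc-LLVY-AMC substrate (75 μM final) was then added to measure chymotrypsin-like activity, using a commercial kit per the manufacturer's protocol.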

[10] = tested on: sICAM-1 (ICAM-1 shedding) in MDA-MB-231 cells; experiment: sICAM-1 levels by ICAM-1 AlphaLisa; type: cell-based, human; conditions: 12 h; for reduction in the levels of sICAM-1: co-treatment with 100 nM HNE
In short: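 MDA-MB-231 cells were grown overnight, starved 24 h, then placed in serum-free DMEM containing test compound or solvent, with 100 nM HNE where applied. After 12 h, culture medium was collected and soluble ICAM-1 quantified by AlphaLisa.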

[11] = tested on: ICAM-1 gene expression in MDA-MB-231 cells; experiment: ICAM-1 gene expression by RT-qPCR; type: cell-based, human; conditions: 12 h
In short: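 MDA-MB-231 cells seeded at 500,000/well, grown 24 h, then serum-starved 24 h in DMEM. Medium was replaced with serum-free DMEM containing test compound or solvent, with 100 nM HNE where applied, for 12 h. RNA was isolated, reverse-transcribed with oligo(dT), and ICAM-1 transcripts were quantified by TaqMan qPCR.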

[12] = biological target: T3, Bovine Pancreatic Chymotrypsin; conditions: read-out: reported IC50 against bovine chymotrypsin; cited from earlier work
[13] = read-out: IC50 Human Neutrophil Elastase, mean ± SD, n=3, 15 min pre-incubation

## CCCC(=O)N[C@@H](C)C(=O)N[C@H](C(=O)N[C@@H]1C(=O)N[C@@H](CC(C)C)C(=O)N[C@H]2CC[C@@H](O)N(C2=O)[C@@H](Cc2ccccc2)C(=O)N(C)[C@@H](Cc2ccc(O)cc2)C(=O)N[C@@H](C(C)C)C(=O)O[C@@H]1C)[C@H](C)O [Loggerpeptin A (1), loggerpeptin A]
[1]; [13]
  IC50: 290 ± 40 nM

## CCCC(=O)N[C@@H](C)C(=O)N[C@@H](C(=O)N[C@@H]1C(=O)N[C@@H](CC(C)C)C(=O)N[C@H]2CC[C@@H](O)N(C2=O)[C@@H](Cc2ccccc2)C(=O)N(C)[C@@H](Cc2ccc(O)cc2)C(=O)N[C@@H](C(C)C)C(=O)O[C@H]1C)[C@@H](C)OC(=O)[C@H](C)NC(=O)CCC [Loggerpeptin B (2), loggerpeptin B]
[1]
  fold less potent than 1, HNE: 3 fold
[1]; [13]
  IC50: 890 ± 90 nM

## C/C=C(\NC(=O)[C@H](C)NC(=O)CCC)C(=O)N[C@@H]1C(=O)N[C@@H](CC(C)C)C(=O)N[C@H]2CC[C@@H](O)N(C2=O)[C@@H](Cc2ccccc2)C(=O)N(C)[C@@H](Cc2ccc(O)cc2)C(=O)N[C@@H](C(C)C)C(=O)O[C@@H]1C [Loggerpeptin C (3), loggerpeptin C]
[1]
  fold less potent than 1, HNE: 2 fold
[1]; [13]
  IC50: 620 ± 380 nM
[2]; 10 μM
  inhibition of HNE processing of CD40 in cells: lacked significant activity
[2]; 50 μM
  inhibition of HNE processing of CD40 in cells: marginal activity
[3]; ratio of IC50 values
  fold less potent than 1 and 2, porcine pancreatic elastase: 2 fold
[4]
  complete inhibition of CD40ch cleavage up to (concentration): 10 µM
MDA-MB-231 cells [5]; different concentrations
  effect on migration of MDA-MB-231 cells: no effect on migration

## C/C=C1\NC(=O)[C@@H](NC(=O)[C@@H](NC(=O)[C@H](C)NC(=O)CCC)[C@@H](C)O)[C@@H](C)OC(=O)[C@H](C(C)C)NC(=O)[C@H](Cc2ccc(O)cc2)N(C)C(=O)[C@H](Cc2ccccc2)N2C(=O)[C@H](CC[C@H]2O)NC1=O [Molassamide (4), molassamide]
[1]
  IC50: 110 ± 10 nM
[2]; 50 μM
  inhibition of HNE processing of CD40 in cells: virtually complete inhibition
[3]
  IC50: 50 ± 10 nM
[4]
  fold more potent than 3 in inhibiting CD40ch cleavage: 10 fold
  complete inhibition of CD40ch cleavage up to (concentration): 1 µM
[6]
  IC50: 240 ± 10 nM
MDA-MB-231 cells [7]
  effect on viability of MDA-MB-231 cells: no reduction in cell viability
MDA-MB-231 cells [5]; 10 μM
  effect on migration of MDA-MB-231 cells: inhibited the migration
MDA-MB-231 cells [5]; without HNE
  effect on migration of MDA-MB-231 cells in the absence of HNE: did not exhibit any migration inhibitory activity
MDA-MB-231 cells [8]; co-treatment with 100 nM HNE, 3 h
  HNE-induced cell rounding prevented up to (concentration): 10 µM
MDA-MB-231 cells [8]; without HNE, up to 50 μM
  morphological changes upon treatment with compound only: no morphological changes
[9]
  inhibition of chymotrypsin-like activity of proteasomes: did not inhibit
[10]; 10 μM
  reduction in the levels of sICAM-1: 35%
[10]; 50 μM
  reduction in the levels of sICAM-1: 65%
[10]; without HNE
  effect on the levels of sICAM-1 in the absence of HNE: no effects
[11]; 100 nM HNE
  elastase-induced ICAM-1 expression levels: dose-dependent decrease
[11]; without HNE
  ICAM-1 expression levels in the absence of HNE: no significant change

## CC(C)(C)C(=O)Oc1ccc(S(=O)(=O)Nc2ccccc2C(=O)NCC(=O)O)cc1 [Sivelestat, reference compound]
[3]
  IC50: 3550 ± 140 nM

## CC(=O)N1CCC[C@H]1C(=O)N[C@H](C(=O)N[C@@H]1C(=O)N[C@@H](CC(C)C)C(=O)N[C@H]2CC[C@@H](O)N(C2=O)[C@@H](Cc2ccccc2)C(=O)N(C)[C@@H](Cc2ccc(O)cc2)C(=O)N[C@@H](C(C)C)C(=O)O[C@@H]1C)[C@@H](C)O [kempopeptin A]
[12]
  IC50: 300 nM
